Experiments:
[1] = target: T1, Gastrin/cholecystokinin type B receptor (Rattus norvegicus, UniProt P30553); assay: In vitro inhibition of [3H]propionyl-CCK-8 binding to rat cerebral cortex membranes at Cholecystokinin type B receptor.; format: cell membranes, Membrane
T1 sequence (P30553 whole entry): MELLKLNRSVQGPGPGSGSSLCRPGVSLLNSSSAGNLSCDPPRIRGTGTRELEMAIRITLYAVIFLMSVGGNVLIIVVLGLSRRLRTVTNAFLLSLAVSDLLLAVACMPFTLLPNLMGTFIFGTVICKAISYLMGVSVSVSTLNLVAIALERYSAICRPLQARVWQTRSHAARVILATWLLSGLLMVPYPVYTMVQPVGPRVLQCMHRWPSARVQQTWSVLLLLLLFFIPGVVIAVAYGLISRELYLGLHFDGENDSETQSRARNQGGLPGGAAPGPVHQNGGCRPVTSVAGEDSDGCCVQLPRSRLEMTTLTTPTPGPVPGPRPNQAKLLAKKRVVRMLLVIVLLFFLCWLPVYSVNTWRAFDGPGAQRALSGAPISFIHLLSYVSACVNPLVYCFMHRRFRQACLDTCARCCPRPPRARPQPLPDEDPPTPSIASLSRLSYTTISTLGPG
Summary of the method: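 Rat cerebral cortex homogenized in 50 mM Tris-HCl pH 7.4 with 5 mM MgCl2 and spun twice (100000g, 35 min, 4 °C). Membranes (0.45 mg protein/tube) incubated with 1 nM [3H]pCCK-8 in the same buffer plus bacitracin 0.2 mg/mL, 60 min at 25 °C. Nonspecific binding defined with 1 μM CCK-8. Seven test concentrations in duplicate, at least three experiments, mean ± SEM.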

[2] = target: T2, Cholecystokinin receptor type A (Rattus norvegicus, UniProt P30551); assay: In vitro inhibition of [3H]propionyl-CCK-8 binding to rat pancreatic membranes at Cholecystokinin type A receptor.; format: cell membranes, Membrane
T2 sequence (P30551 whole entry): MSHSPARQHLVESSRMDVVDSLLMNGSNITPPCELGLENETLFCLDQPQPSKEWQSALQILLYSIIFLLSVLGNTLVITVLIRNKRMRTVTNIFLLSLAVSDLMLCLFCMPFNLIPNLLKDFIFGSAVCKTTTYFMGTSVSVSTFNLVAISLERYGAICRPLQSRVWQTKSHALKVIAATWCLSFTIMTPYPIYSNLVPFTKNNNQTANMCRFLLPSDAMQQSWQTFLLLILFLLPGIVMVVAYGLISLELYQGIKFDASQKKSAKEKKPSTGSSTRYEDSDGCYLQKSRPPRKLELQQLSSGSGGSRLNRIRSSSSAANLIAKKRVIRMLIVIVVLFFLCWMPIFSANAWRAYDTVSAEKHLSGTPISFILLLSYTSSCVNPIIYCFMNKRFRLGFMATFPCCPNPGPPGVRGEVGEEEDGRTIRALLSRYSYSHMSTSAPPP
Summary of the method: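 Rat pancreas homogenized in Pipes-HCl pH 6.5 with 30 mM MgCl2 and spun twice (50000g, 10 min, 4 °C). Membranes (0.2 mg protein/tube) incubated with 0.5 nM [3H]pCCK-8 in the same buffer plus bacitracin and soybean trypsin inhibitor (0.2 mg/mL each), 120 min at 25 °C. Nonspecific binding defined with 1 μM CCK-8. Seven concentrations in duplicate, ≥3 experiments, mean ± SEM.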

Rattus norvegicus = organism: Rattus norvegicus; assay: Inhibition of CCK-8-stimulated amylase release from pancreatic acinar cells; format: functional, cell-based
Summary of the method: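 Pancreatic acini prepared by collagenase digestion (70 U/mL, three 10-min incubations at 37 °C under O2). Acini incubated 30 min at 37 °C under pure O2 with agitation. Amylase release was stimulated by 0.1 nM CCK-8 and expressed as percent of acinar amylase released. Percent inhibition was calculated across increasing drug concentrations, and IC50 is given with a range.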

Row | IC50 [1] | IC50 [2] | SMILES | IC50 (Rattus norvegicus)
1 | > 10 µM | > 1 µM | COC(=O)C[C@H](Cc1ccccc1)NC(=O)[C@H]1Cc2c([nH]c3ccccc23)[C@@H]2C[C@@H](NC(=O)OCc3ccccc3)C(=O)N12 | –
2 | > 10 µM | 0.0546 µM | O=C(N[C@H]1C[C@@H]2c3[nH]c4ccccc4c3C[C@@H](C(=O)N[C@H](Cc3ccccc3)C(=O)O)N2C1=O)OCc1ccccc1 | –
3 | 3.72 µM | > 1 µM | O=C(N[C@@H]1C[C@H]2c3[nH]c4ccccc4c3C[C@H](C(=O)N[C@H](Cc3ccccc3)C(=O)O)N2C1=O)OCc1ccccc1 | –
4 | > 10 µM | 0.0475 µM | COC(=O)[C@H](Cc1ccccc1)NC(=O)[C@@H]1Cc2c([nH]c3ccccc23)[C@H]2C[C@H](NC(=O)OCc3ccccc3)C(=O)N21 | –
5 | 0.202 µM | 0.00173 µM | O=C(N[C@@H]1C[C@H]2c3[nH]c4ccccc4c3C[C@H](C(=O)N[C@@H](Cc3ccccc3)C(=O)O)N2C1=O)OCc1ccccc1 | 0.0012 µM
6 | > 10 µM | 0.0978 µM | O=C(O)C[C@H](Cc1ccccc1)NC(=O)[C@H]1Cc2c([nH]c3ccccc23)[C@@H]2C[C@@H](NC(=O)OCc3ccccc3)C(=O)N12 | –
7 | > 10 µM | > 1 µM | COC(=O)[C@@H](Cc1ccccc1)NC(=O)[C@@H]1Cc2c([nH]c3ccccc23)[C@H]2C[C@H](NC(=O)OCc3ccccc3)C(=O)N21 | –
8 | > 10 µM | 0.0047 µM | O=C(N[C@H]1C[C@@H]2c3[nH]c4ccccc4c3C[C@@H](C(=O)N[C@@H](Cc3ccccc3)C(=O)O)N2C1=O)OCc1ccccc1 | 0.006 µM
9 | > 10 µM | – | O=C(O)C[C@H](Cc1ccccc1)NC(=O)[C@@H]1Cc2c([nH]c3ccccc23)[C@H]2C[C@H](NC(=O)OCc3ccccc3)C(=O)N21 | –
10 | > 10 µM | > 1 µM | NC(=O)[C@H](Cc1ccccc1)NC(=O)[C@@H]1Cc2c([nH]c3ccccc23)[C@H]2C[C@H](NC(=O)OCc3ccccc3)C(=O)N21 | –
11 | > 10 µM | > 1 µM | COC(=O)[C@@H](Cc1ccccc1)NC(=O)[C@H]1Cc2c([nH]c3ccccc23)[C@@H]2C[C@@H](NC(=O)OCc3ccccc3)C(=O)N12 | –
12 | 5.63 µM | 0.45 µM | COC(=O)[C@H](Cc1ccccc1)NC(=O)[C@H]1Cc2c([nH]c3ccccc23)[C@@H]2C[C@@H](NC(=O)OCc3ccccc3)C(=O)N12 | –
13 | > 10 µM | > 1 µM | O=C(O)C[C@@H](Cc1ccccc1)NC(=O)[C@H]1Cc2c([nH]c3ccccc23)[C@@H]2C[C@@H](NC(=O)OCc3ccccc3)C(=O)N12 | –
14 | 2.7 µM | – | O=C(O)C[C@@H](Cc1ccccc1)NC(=O)[C@@H]1Cc2c([nH]c3ccccc23)[C@H]2C[C@H](NC(=O)OCc3ccccc3)C(=O)N21 | –
15 | > 10 µM | > 1 µM | NC(=O)[C@@H](Cc1ccccc1)NC(=O)[C@@H]1Cc2c([nH]c3ccccc23)[C@H]2C[C@H](NC(=O)OCc3ccccc3)C(=O)N21 | –
16 | 4.91 µM | > 1 µM | COC(=O)C[C@@H](Cc1ccccc1)NC(=O)[C@H]1Cc2c([nH]c3ccccc23)[C@@H]2C[C@@H](NC(=O)OCc3ccccc3)C(=O)N12 | –
17 | – | – | CN1C(=O)[C@@H](NC(=O)c2cc3ccccc3[nH]2)N=C(c2ccccc2)c2ccccc21 [DEVAZEPIDE] | 0.0025 µM
